Source: PubChem (several laboratories)
thrombin 1536 – inhibitors of human thrombin; P00734; alpha-thrombin, Boc-VPR-AMC fluorogenic substrate cleavage; inhibition, % at 5 µM; actives 0.26% (n = 220,000); AID 1046;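 active means inhibition at or above 40%; inactive means inhibition below 40%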
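System – human alpha-thrombin protein · Reagent – Boc-VPR-AMC substrate, 15 µM final · Compound – 5 µM single dose in 0.2% DMSO · Schedule – reaction at room temperature · Technique – AMC fluorescence at 355 nm excitation and 460 nm emission · Read-out basis – % inhibition relative to enzyme controls and enzyme-free blanks · Control set – no-compound enzyme wells and no-enzyme blanks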
FXIIa inh – blocks human coagulation factor XIIa protease activity | P00748 | purified FXIIa, Boc-QGR-AMC fluorogenic substrate, 2 h | inhibition, % at 5 µM | actives 0.3% (n = 220,000) | AID 800; in the data active means inhibition above about 40%
hK5 inh – inhibitors of human kallikrein 5. recombinant hK5, fluorogenic AMC substrate cleavage. inhibition, % at 5 µM. Q9Y337. actives 0.59% (n = 210,000). AID 873;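 active means inhibition of 40% or more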
Target sequence (Q9Y337 67-293 limits assumed): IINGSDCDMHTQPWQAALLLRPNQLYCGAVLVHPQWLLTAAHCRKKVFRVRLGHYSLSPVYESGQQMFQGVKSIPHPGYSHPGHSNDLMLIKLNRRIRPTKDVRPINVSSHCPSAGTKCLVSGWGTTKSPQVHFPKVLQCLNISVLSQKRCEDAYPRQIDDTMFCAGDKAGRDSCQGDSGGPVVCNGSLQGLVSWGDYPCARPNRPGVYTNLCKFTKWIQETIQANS
FXIa inh – factor XIa (human) inhibition. purified FXIa, Boc-Glu-Ala-Arg-AMC fluorogenic substrate. inhibition, % at 5 µM. P03951. actives 0.14% (n = 220,000). AID 798;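 active means inhibition of at least 40%; inactive means inhibition below 40%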;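 further: fluorescence of freed AMC excited at 355 nm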
S1P3 antag – antagonists of human S1P3 receptor. Q99500. inhibition, % at 4.98 µM. CHO S1P3 NFAT-BLA reporter, FRET fluorescence, antagonist mode. AID 485. actives 0.27% (n = 170,000);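 active means inhibition above the plate cutoff, the mean inhibition of test wells on that plate plus 3 SD, cut at about 28% in these data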;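 further: cells challenged with S1P at its EC80 of 0.8 µM; blue over green emission ratio from cleaved BLA substrate after 4 h stimulation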
Target sequence (Q99500 whole entry, looked up): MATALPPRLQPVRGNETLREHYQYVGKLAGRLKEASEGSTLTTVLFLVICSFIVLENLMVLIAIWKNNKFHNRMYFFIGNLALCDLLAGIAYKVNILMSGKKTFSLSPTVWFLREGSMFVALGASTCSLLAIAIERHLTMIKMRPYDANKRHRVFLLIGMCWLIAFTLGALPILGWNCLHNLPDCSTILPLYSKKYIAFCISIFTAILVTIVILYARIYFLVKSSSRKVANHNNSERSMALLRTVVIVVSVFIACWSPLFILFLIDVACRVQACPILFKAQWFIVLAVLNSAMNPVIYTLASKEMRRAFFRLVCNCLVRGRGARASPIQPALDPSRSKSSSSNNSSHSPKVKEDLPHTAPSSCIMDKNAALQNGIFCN
DTT redox prof – compounds producing H2O2 with reducing agent – biochemical, NIH compound library profiling, artefact control for MLSCN library redox annotation, primary screen. AID 878. actives 0.03% (n = 200,000). activation, % at 10 µM. DTT-dependent redox cycling H2O2, phenol red/HRP absorbance; 100% = 100 µM peroxide control, 0% = buffer;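 active means activation of at least 50% relative to the plate's high and low controls in the primary single-dose screen; inactive means activation below 50%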;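 further: compound incubated with DTT at 0.8 mM final as the reducing agent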
A number is an active result; 0 = inactive; - = not tested or not shown. Rows were chosen to be rich in hits. Some 1.2% of all compounds tested hit in one or more screens of this group.

SMILES	thrombin 1536	FXIIa inh	hK5 inh	FXIa inh	S1P3 antag	DTT redox prof
CCC(=O)N/C(=N/c1nc(C)cc(C)n1)Nc1cccc(OC)c1	94	0	0	0	-	0
C/C(Cn1nnc2ccccc21)=N/OC(=O)c1c(F)cccc1F	0	0	0	0	0	0
COC(=O)Cc1ccc(NC(=S)N2CCN(c3ccc(F)cc3)CC2)cc1	53	0	72	0	0	0
CC(=O)O/N=C(\N)c1cnn2c(C(F)(F)F)cc(C(F)(F)F)nc12	0	0	0	0	0	-
O=C(CCl)Nc1cn(-c2ccccc2)nc1-c1ccc(F)cc1	0	-	0	0	0	0
COc1ccc(-c2cc(C(F)(F)F)c(C#N)c(SCC(=O)O)n2)cc1OC	0	0	48	0	0	-
CCOC(=O)C[n+]1c(C)sc2ccc(OC)cc21	0	43	0	0	-	0
NC(=O)COc1c(-c2ccccc2)oc2ccccc2c1=O	0	0	46	0	0	0
Cc1cc(C)cc(C(=O)NC(CC(N)=O)c2ccc(NC3CCCCC3)c([N+](=O)[O-])c2)c1 (stereo not drawn)	0	0	0	0	-	-
CCOC(=O)C(Cc1ccc(Cl)cc1Cl)c1ccno1 (stereo not drawn)	0	0	0	0	0	0
COC(=O)c1scc(C)c1NC(=O)Cc1ccccc1	0	0	70	0	-	0
CC(C)CC(=O)Nc1ccc(C(=O)Cn2nc(C(=O)O)c3ccccc3c2=O)cc1	0	0	0	0	-	0
CCOC(=O)c1ccc(NC(=O)Nc2cccc(C)n2)cc1	0	0	0	45	0	0
Cc1ccccc1OCC(=O)Nc1sc(C(=O)Nc2cccc(C)c2C)c(C)c1C#N	0	0	45.4	0	-	0
Cc1ccc(C(=O)Nc2cccc(C(=O)NCc3ccco3)c2)cc1	0	0	0	0	67	0
CC(=O)Oc1oc(-c2ccccc2)nc1C=Nc1ccc(N(C)C)cc1	0	0	0	0	0	-
COc1ccc(OC)c(NC(=O)CN(c2ccc(C(C)C)cc2)S(=O)(=O)c2c(C)noc2C)c1	0	0	0	0	54	0
Cc1ccc(/C=N/NC(=O)c2cccc([N+](=O)[O-])c2)o1	0	0	41	0	0	0
COc1cc2[nH]c(=S)n(CCN3CCOCC3)c(=O)c2cc1OC	0	0	103.8	0	0	0
O=C(Nc1ccc(S(=O)(=O)Nc2ccc(F)cc2)cc1)c1ccc(CN2CCOCC2)cc1	0	0	0	0	0	0
COc1ccc(C(=O)/C=C/Sc2nc3ccccc3o2)cc1	0	0	0	0	0	-
C=CCn1c(SCc2c(C)noc2C)nc2ccccc2c1=O	0	0	0	0	-	0
COC(=O)c1c(NC(=O)c2c(-c3ccccc3Cl)noc2C)sc2c1CCC2	0	41	0	0	-	0
CCN(CC)C(=N)/C(C#N)=N/Nc1ccc(C)cc1	0	0	42	0	0	-
C=CCc1c(C)[nH]c2c(OC)cccc2c1=S	0	0	46	0	0	0
SMILES	thrombin 1536	FXIIa inh	hK5 inh	FXIa inh	S1P3 antag	DTT redox prof
O=C(CNC(=O)c1ccncc1)N/N=C/c1ccccc1[N+](=O)[O-]	0	0	0	0	0	0
CCOC(=O)C1(Cc2ccccc2Cl)CCN(C(=O)CCn2ccnc2C)CC1	0	0	0	0	0	0
CCCCC(CC)CNC(=O)CC1Nc2c3ccccc3nc(=S)n2C1=O (stereo not drawn)	0	0	-	0	0	0
C=CCN(CC=C)C(=O)c1c(OC)cccc1OC	0	0	0	0	0	0
O=[N+]([O-])c1ccc(CSc2nnc(SCc3ccc(Cl)cc3)s2)cc1	0	0	0	0	0	0
CC(C)C(NC(=O)C(Cc1ccccc1)NC(=O)OCc1ccccc1)C(=O)O (stereo not drawn)	0	0	0	47.4	0	0
O=C(c1ccco1)n1nc(-c2cccnc2)nc1NCc1ccco1	96	0	0	0	0	0
COc1ccc(C)cc1NC(=O)CSc1nnc(COc2ccccc2)n1Cc1ccco1	0	0	0	0	0	0
COc1ccccc1C(=O)Nc1ccc(S(=O)(=O)NC2=NCCCCC2)cc1	0	0	52	0	0	0
Cc1ccc(C)c(-c2nc3cc(N)ccc3o2)c1	0	41	0	0	-	0
COC(C[C@@H](O)CC(=O)COCc1ccccc1)OC	0	0	0	0	-	-
CN(C)CC(O)CN1C(=O)N(CN2C(=O)N(CC(O)CN(C)C)C(=O)C2(C)C)C(C)(C)C1=O (stereo not drawn)	0	0	0	0	0	0
CCOc1ccc(-c2nc(C#N)c(NCc3ccco3)o2)cc1	0	0	0	0	0	0
Cc1ccc(C(=O)NCC(=O)OC(C)C(=O)Nc2ccc(N(C)C)cc2)cc1C (stereo not drawn)	0	0	0	0	0	0
COc1cc(CNCc2ccccn2)ccc1OCc1cccc(Cl)c1	0	0	0	0	-	0
COC(CNC(=O)c1cc(-c2ccncc2)nc2ccc(S(=O)(=O)N3CCOCC3)cc12)OC	0	0	0	0	0	0
CCOc1cc(C)c(C(C)C)cc1S(=O)(=O)NCc1ccccn1	0	0	0	0	118	0
N#Cc1nc(-c2ccccc2F)oc1NCCc1ccccc1	0	0	0	0	-	0
CCNc1sc(S(C)(=O)=O)nc1S(=O)(=O)c1ccc(Cl)cc1	0	0	-	0	0	0
COc1cccc2cc(-c3ccccc3)c(=O)oc12	0	0	0	0	0	0
O=c1[nH]c(=O)n(Cc2ccco2)c2c1C(C(F)(F)F)(C(F)(F)F)N=C(c1ccc(F)cc1)N2	0	0	0	0	-	0
Cc1ccccc1C(=O)NC1CC(C)(C)NC(C)(C)C1	0	0	58	0	0	0
CCNc1nc(NCC)nc(N/N=C/c2ccc(Br)cc2)n1	0	0	0	0	0	0
Cc1cccc(C(=O)OCc2cncs2)c1	0	0	0	0	0	0
COCC(=O)n1nc(-c2ccccc2)nc1NCc1ccccc1	91	0	0	0	0	0
COc1ccc(C)cc1NC(=O)CSc1nnc(COc2ccc(Cl)cc2)n1Cc1ccco1	0	52.0	0	0	0	0
COc1ccc(-c2ccc([C@H]3[C@@H]4C=CCC[C@@]4(C)C(=O)N3Cc3ccccc3)c(F)c2)cc1	0	0	0	0	-	-
CCC(C)(C)n1nnnc1CN1CCN(c2ccc(OC)cc2)CC1	0	0	0	0	0	0
CN(C)CCCNc1ncnc2c1cnn2-c1ccccc1	0	0	0	0	0	0
CC1CCC(NC(=O)C2c3ccccc3C(=O)N2Cc2cccs2)CC1 (stereo not drawn)	0	0	44	0	0	0
